Reference: ChEMBL document CHEMBL3046604, “Synthesis and fungistatic activity of new groups of 2,4-dihydroxythiobenzoyl derivatives against phytopathogenic fungi” (J Agric Food Chem, 2003)
Activity calls are given as the source filed them. The calls are words filed in the database; no cut-off is given here.

Assays:
[1] = test system: Rhizoctonia solani; assay: Fungistatic activity against Rhizoctonia solani assessed as mycelial growth inhibition at 200 ug/ml after 4 to 8 days relative to control; type: functional; conditions: for inhibition of growth at 200 µg/mL: read-out: GI
Procedure, shortened: (§1)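 Compound solutions or suspensions were diluted into PDA agar to final 200 or 20 µg/mL and poured into Petri dishes. Once the agar set, mycelium-covered agar disks of the fungus were placed at three sites on the surface. Linear colony growth was measured after 4-8 days, depending on the culture. Inhibition J = [(C − T)/C] × 100 versus untreated control, reported on a four-degree scale.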

[2] = test system: Botrytis cinerea; assay: Fungistatic activity against Botryotinia fuckeliana assessed as mycelial growth inhibition at 200 ug/ml after 4 to 8 days relative to control; type: functional; conditions: for inhibition of growth at 200 µg/mL: read-out: GI; procedure, shortened: as §1
[3] = Lipophilicity, log K of the compound in methanol-water mixture by HPLC; type: physicochemical
Procedure, shortened: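 Reversed-phase HPLC on a Hypersil BDS C18 column (5 µm, 150 × 4.6 mm) with UV detection at 320 nm. Samples were dissolved in methanol. Mobile phase was methanol at varying volume fractions in 10 mM acetate buffer pH 4, run at 1 mL/min and room temperature. Dead time was taken from injection of acetone dissolved in water.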

[4] = test system: Botrytis cinerea; assay: Fungistatic activity against Botryotinia fuckeliana assessed as mycelial growth inhibition at 20 ug/ml after 4 to 8 days relative to control; type: functional; conditions: for inhibition of growth at 20 µg/mL: read-out: GI; procedure, shortened: as §1
[5] = test system: Alternaria alternata; assay: Fungistatic activity against Alternaria alternata assessed as mycelial growth inhibition at 20 ug/ml after 4 to 8 days relative to control; type: functional; conditions: for inhibition of growth at 20 µg/mL: read-out: GI; procedure, shortened: as §1
[6] = test system: Fusarium culmorum; assay: Fungistatic activity against Fusarium culmorum assessed as mycelial growth inhibition at 200 ug/ml after 4 to 8 days relative to control; type: functional; conditions: for inhibition of growth at 200 µg/mL: read-out: GI; procedure, shortened: as §1
[7] = test system: Rhizoctonia solani; assay: Fungistatic activity against Rhizoctonia solani assessed as mycelial growth inhibition at 20 ug/ml after 4 to 8 days relative to control; type: functional; conditions: for inhibition of growth at 20 µg/mL: read-out: GI; procedure, shortened: as §1
[8] = test system: Blumeria graminis; assay: Fungistatic activity against Blumeria graminis infested wheat seedling assessed as inhibition of fungal infection at 500 ug/ml applied as spray after 7 to 14 days under green house conditions relative to control; type: functional
Procedure, shortened: (§2)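 Greenhouse test on healthy wheat seedlings with Erysiphe graminis. At the well-developed first-leaf stage, plants were sprayed with compound solution at 1000 or 500 µg/mL, 10 mL of solution per treatment, with three repeats in 9 cm paraffin cups.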

[9] = test system: Phytophthora cactorum; assay: Fungistatic activity against Phytophthora cactorum assessed as mycelial growth inhibition at 200 ug/ml after 4 to 8 days relative to control; type: functional; conditions: for inhibition of growth at 200 µg/mL: read-out: GI; procedure, shortened: as §1
[10] = test system: Phytophthora cactorum; assay: Fungistatic activity against Phytophthora cactorum assessed as mycelial growth inhibition at 20 ug/ml after 4 to 8 days relative to control; type: functional; conditions: for inhibition of growth at 20 µg/mL: read-out: GI; procedure, shortened: as §1
[11] = test system: Alternaria alternata; assay: Fungistatic activity against Alternaria alternata assessed as mycelial growth inhibition at 200 ug/ml after 4 to 8 days relative to control; type: functional; conditions: for inhibition of growth at 200 µg/mL: read-out: GI; procedure, shortened: as §1
[12] = test system: Blumeria graminis; assay: Fungistatic activity against Blumeria graminis infested wheat seedling assessed as inhibition of fungal infection at 1000 ug/ml applied as spray after 7 to 14 days under green house conditions relative to control; type: functional; procedure, shortened: as §2
[13] = test system: Fusarium culmorum; assay: Fungistatic activity against Fusarium culmorum assessed as mycelial growth inhibition at 20 ug/ml after 4 to 8 days relative to control; type: functional; conditions: for inhibition of growth at 20 µg/mL: read-out: GI; procedure, shortened: as §1

Structure (SMILES): Oc1ccc(C(=S)Nc2cc(C(F)(F)F)ccc2N2CCOCC2)c(O)c1
- inhibition of growth at 200 µg/mL [1]: 0%
- inhibition of growth at 200 µg/mL [2]: 21%
- log K [3]: 0.035
- inhibition of growth at 20 µg/mL [4]: 0%
- inhibition of growth at 20 µg/mL [5]: 0%
- inhibition of growth at 200 µg/mL [6]: 21%
- inhibition of growth at 20 µg/mL [7]: 0%
- inhibition at 500 µg/mL [8]: 0%
- inhibition of growth at 200 µg/mL [9]: 41%
- inhibition of growth at 20 µg/mL [10]: 0%
- inhibition of growth at 200 µg/mL [11]: 21%
- inhibition at 1000 µg/mL [12]: 0%
- inhibition of growth at 20 µg/mL [13]: 0%

Structure (SMILES): O=C(CC(=O)c1ccc(NC(=S)c2ccc(O)cc2O)cc1)Nc1ccccc1Cl
- log K [3]: -0.29

Structure (SMILES): Oc1ccc(C(=S)Nc2ccccc2-c2ccccc2)c(O)c1
- inhibition of growth at 200 µg/mL [1]: 61%
- inhibition of growth at 200 µg/mL [2]: 61%
- log K [3]: 0.118
- inhibition of growth at 20 µg/mL [4]: 0%
- inhibition of growth at 20 µg/mL [5]: 0%
- inhibition of growth at 200 µg/mL [6]: 61%
- inhibition of growth at 20 µg/mL [7]: 0%
- inhibition at 500 µg/mL [8]: 0%
- inhibition of growth at 200 µg/mL [9]: 81%
- inhibition of growth at 20 µg/mL [10]: 41%
- inhibition of growth at 200 µg/mL [11]: 61%
- inhibition at 1000 µg/mL [12]: 21%
- inhibition of growth at 20 µg/mL [13]: 0%

Structure (SMILES): O=C(NNC(=S)c1ccc(O)cc1O)c1ccncc1
- log K [3]: -0.21

Structure (SMILES): Oc1ccc(C(=S)NNC(=S)Nc2ccc(F)cc2)c(O)c1
- inhibition of growth at 200 µg/mL [1]: 0%
- inhibition of growth at 200 µg/mL [2]: 0%
- log K [3]: 0.24
- inhibition of growth at 20 µg/mL [4]: 0%
- inhibition of growth at 20 µg/mL [5]: 0%
- inhibition of growth at 200 µg/mL [6]: 0%
- inhibition of growth at 20 µg/mL [7]: 0%
- inhibition at 500 µg/mL [8]: 0%
- inhibition of growth at 200 µg/mL [9]: 0%
- inhibition of growth at 20 µg/mL [10]: 0%
- inhibition of growth at 200 µg/mL [11]: 21%
- inhibition at 1000 µg/mL [12]: 0%
- inhibition of growth at 20 µg/mL [13]: 0%

Structure (SMILES): CC12CC1(C)C(=O)N(c1cc(Cl)cc(Cl)c1)C2=O (stereo not drawn) [PROCYMIDONE]
- growth inhibition (GI) [1]: inactive
- inhibition of growth at 200 µg/mL [2]: 81%
- inhibition of growth at 20 µg/mL [4]: 81%
- inhibition of growth at 20 µg/mL [5]: 81%
- growth inhibition (GI) [6]: inactive
- growth inhibition (GI) [7]: inactive
- growth inhibition (GI) [9]: inactive
- growth inhibition (GI) [10]: inactive
- inhibition of growth at 200 µg/mL [11]: 81%
- growth inhibition (GI) [13]: inactive

Structure (SMILES): O=C(OC/C=C/c1ccccc1)c1ccccc1NC(=S)c1ccc(O)cc1O
- inhibition of growth at 200 µg/mL [1]: 81%
- inhibition of growth at 200 µg/mL [2]: 61%
- log K [3]: 0.488
- inhibition of growth at 20 µg/mL [4]: 21%
- inhibition of growth at 20 µg/mL [5]: 41%
- inhibition of growth at 200 µg/mL [6]: 81%
- inhibition of growth at 20 µg/mL [7]: 21%
- inhibition at 500 µg/mL [8]: 21%
- inhibition of growth at 200 µg/mL [9]: 81%
- inhibition of growth at 20 µg/mL [10]: 41%
- inhibition of growth at 200 µg/mL [11]: 61%
- inhibition at 1000 µg/mL [12]: 21%
- inhibition of growth at 20 µg/mL [13]: 41%

Structure (SMILES): Oc1ccc(C(=S)NN=C2c3ccccc3-c3ccccc32)c(O)c1
- inhibition of growth at 200 µg/mL [1]: 0%
- inhibition of growth at 200 µg/mL [2]: 21%
- log K [3]: 0.232
- inhibition of growth at 20 µg/mL [4]: 0%
- inhibition of growth at 20 µg/mL [5]: 0%
- inhibition of growth at 200 µg/mL [6]: 0%
- inhibition of growth at 20 µg/mL [7]: 0%
- inhibition at 500 µg/mL [8]: 0%
- inhibition of growth at 200 µg/mL [9]: 41%
- inhibition of growth at 20 µg/mL [10]: 0%
- inhibition of growth at 200 µg/mL [11]: 41%
- inhibition at 1000 µg/mL [12]: 0%
- inhibition of growth at 20 µg/mL [13]: 0%

Structure (SMILES): COc1ccc(COC(=O)NNC(=S)c2ccc(O)cc2O)cc1
- log K [3]: 0.103

Structure (SMILES): COC(=O)Nc1nc2ccccc2[nH]1 [CARBENDAZIM]
- inhibition of growth at 200 µg/mL [1]: 81%
- growth inhibition (GI) [2]: inactive
- growth inhibition (GI) [4]: inactive
- growth inhibition (GI) [5]: inactive
- inhibition of growth at 200 µg/mL [6]: 81%
- inhibition of growth at 20 µg/mL [7]: 81%
- inhibition of growth at 200 µg/mL [9]: 81%
- inhibition of growth at 20 µg/mL [10]: 81%
- growth inhibition (GI) [11]: inactive
- inhibition of growth at 20 µg/mL [13]: 81%
